The results in this text go back to ChEMBL document CHEMBL5678799 (Biochem J, 2009).

Assay [1] deals with Calcium/calmodulin-dependent protein kinase type 1 (Homo sapiens) (UniProt Q14012). Description: Inhibition of recombinant human N-terminal GST-tagged CAMK1alpha (2 to 369 residues) expressed in Escherichia coli assessed as remaining activity at 1 uM using YLRRRLSDSNF as substrate incubated for 30 mins in presence of [gamma-33P]ATP by filter binding method relative to control. Put shortly: (§1)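 Run robotically for 30 min at 21 °C under linear conditions. Compound at 1 or 10 µM. Percentage activity remaining versus control without compound, triplicate mean ± S.D.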

Assay [2] deals with Dual specificity tyrosine-phosphorylation-regulated kinase 2 (Homo sapiens) (UniProt Q92630). Kind of assay: Inhibition of recombinant human N-terminal GST-tagged DYRK2 (3 to 528 residues) expressed in Escherichia coli assessed as remaining activity at 1 uM using KKISGRLSPIMTEQ as substrate incubated for 30 mins in presence of [gamma-33P]ATP by filter binding method relative to control. Put shortly:
as §1

Assay [3] concerns the target Ribosomal protein S6 kinase alpha-5 (Homo sapiens) (UniProt O75582). Description: Inhibition of recombinant human His6-tagged MSK1 (2 to 802 residues) expressed in baculovirus infected Sf21 cells assessed as remaining activity at 1 uM using GRPRTSSFAEGKK as substrate incubated for 30 mins in presence of [gamma-33P]ATP by filter binding method relative to control. Put shortly: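 Robotic radiometric panel assay, 30 min at room temperature (21 °C), with 10 mM magnesium acetate. […] Compound at 1 or 10 µM. Residual activity expressed relative to compound-free control; triplicate average ± S.D.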

Assay [4] has as its target Serine/threonine-protein kinase PAK 5 (Homo sapiens) (UniProt Q9P286). Description: Inhibition of recombinant human N-terminal GST-tagged PAK5 (2 to 719 residues) expressed in Escherichia coli assessed as remaining activity at 1 uM using RRRLSFAEPG as substrate incubated for 30 mins in presence of [gamma-33P]ATP by filter binding method relative to control. Put shortly: (§2)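 Panel assays were run for 30 min at 21 °C, within the linear range for time and enzyme. […] Results are percent activity remaining relative to compound-free control, averaged from triplicate ± S.D.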

Assay [5] deals with Protein kinase C zeta type (Homo sapiens) (UniProt Q05513). Kind of assay: Inhibition of recombinant human N-terminal His6-tagged PKCzeta (2 to 592 residues) expressed in baculovirus infected Sf21 cells assessed as remaining activity at 1 uM using ERMRPRKRQGSVRRV as substrate incubated for 30 mins in presence of [gamma-33P]ATP by filter binding method relative to control.
In assay [6] the target is Dual specificity tyrosine-phosphorylation-regulated kinase 2 (Homo sapiens) (UniProt Q92630). Kind of assay: Inhibition of recombinant human N-terminal GST-tagged DYRK2 (3 to 528 residues) expressed in Escherichia coli assessed as remaining activity at 10 uM using KKISGRLSPIMTEQ as substrate incubated for 30 mins in presence of [gamma-33P]ATP by filter binding method relative to control. Put shortly:
as §1

The target of assay [7] is Inhibitor of nuclear factor kappa-B kinase subunit epsilon (Homo sapiens) (UniProt Q14164). Description: Inhibition of recombinant human N-terminal GST-tagged IKKepsilon (1 to 716 residues) expressed in baculovirus infected Sf21 cells assessed as remaining activity at 10 uM using MBP as substrate incubated for 30 mins in presence of [gamma-33P]ATP by filter binding method relative to control. Put shortly:
(§3)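 Incubation was 30 min at room temperature (21 °C) under conditions linear with time and enzyme amount. Activity is reported as percent of control lacking compound, triplicate mean ± S.D.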

In assay [8] the target is MAP kinase-interacting serine/threonine-protein kinase 1 (Homo sapiens) (UniProt Q9BUB5). Kind of assay: Inhibition of recombinant human N-terminal GST-tagged C-terminal His6-tagged MNK1 (2 to 424 residues) expressed in Escherichia coli assessed as remaining activity at 10 uM using eIF4E as substrate incubated for 30 mins in presence of [gamma-33P]ATP by filter binding method relative to control.

The target of assay [9] is Serine/threonine-protein kinase Nek2 (Homo sapiens) (UniProt P51955). Description: Inhibition of recombinant human N-terminal His6-tagged NEK2A (1 to 445 residues) expressed in baculovirus infected Sf21 cells assessed as remaining activity at 10 uM using RFRRSRRMI as substrate incubated for 30 mins in presence of [gamma-33P]ATP by filter binding method relative to control.

The target of assay [10] is Mitogen-activated protein kinase 11 (Homo sapiens) (UniProt Q15759). Kind of assay: Inhibition of recombinant human N-terminal GST-tagged P38beta (1 to 364 residues) expressed in Escherichia coli assessed as remaining activity at 10 uM using MBP as substrate incubated for 30 mins in presence of [gamma-33P]ATP by filter binding method relative to control. Put shortly:
as §2

The target in assay [11] is Phosphorylase b kinase gamma catalytic chain, skeletal muscle/heart isoform (Homo sapiens) (UniProt Q16816). Description: Inhibition of recombinant human N-terminal GST-tagged PHKgamma1 (2 to 297 residues) expressed in Escherichia coli assessed as remaining activity at 10 uM using phosphorylase b peptide as substrate incubated for 30 mins in presence of [gamma-33P]ATP by filter binding method relative to control. Put shortly: as §3

The species entered for the next assay is Homo sapiens. Description: Inhibition of choline kinase (unknown origin) assessed as remaining activity at 1 uM using choline as substrate incubated for 30 mins in presence of ATP by Kinase Glo assay relative to control. Put shortly: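 Choline kinase assayed with 1 mM choline, 1 μM ATP in 25 mM glycine/NaOH pH 8.5, 67 mM KCl, 5 mM MgCl2, 1 mM DTT, 30 min at room temperature. Stopped with Kinase-Glo Plus, luminescence read after 10 min. Activity relative to control, triplicate.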
For orientation: Kinase-Glo reads ATP consumption through a luciferase reaction.

Assay [12] addresses Serine/threonine-protein kinase mTOR (Mus musculus) (UniProt Q9JLN9). Description: Inhibition of mTOR in MEF cells assessed as reduction in 4E-BP1 phosphorylation at S65 residues at 1 uM incubated for 30 mins by immunoblot analysis. In kind it is cell-based. Put shortly: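 HEK-293 cells or MEFs cultured in 10% serum and treated 30 min with inhibitor. Lysed in Tris lysis buffer. Lysates immunoblotted for 4E-BP1 phosphorylated at Thr37/Thr46 and Ser65, with mobility shift noted. Three experiments.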
In general terms: Immunoblotting shows a protein as a band on a membrane.

Assay [13] addresses T1, mTORC1 (Homo sapiens) (UniProt P42345+Q8N122+Q9BVC4). To be noted: HEK293, dose 30.0 nM, time 30.0 min.
In assay [14] the target is T1, mTORC1 (Homo sapiens). As to conditions: HEK293, dose 30-1000 nM, time 30.0 min.
Assay [15] concerns the target T1, mTORC1 (Homo sapiens). To be noted: HEK293, dose 30-1000 nM, time 30.0 min. The source holds these as a separate data set.
Another assay has as its target mTORC2 (Homo sapiens) (UniProt P42345+Q6R327+Q9BVC4+Q9BPZ7). To be noted: HEK293, dose 30-1000 nM, time 30.0 min.

The source made the active and inactive calls. The rule behind the calls is not given here.

Chain of Dual specificity tyrosine-phosphorylation-regulated kinase 2 (Homo sapiens) (Q92630 whole entry, the tested form may be a part): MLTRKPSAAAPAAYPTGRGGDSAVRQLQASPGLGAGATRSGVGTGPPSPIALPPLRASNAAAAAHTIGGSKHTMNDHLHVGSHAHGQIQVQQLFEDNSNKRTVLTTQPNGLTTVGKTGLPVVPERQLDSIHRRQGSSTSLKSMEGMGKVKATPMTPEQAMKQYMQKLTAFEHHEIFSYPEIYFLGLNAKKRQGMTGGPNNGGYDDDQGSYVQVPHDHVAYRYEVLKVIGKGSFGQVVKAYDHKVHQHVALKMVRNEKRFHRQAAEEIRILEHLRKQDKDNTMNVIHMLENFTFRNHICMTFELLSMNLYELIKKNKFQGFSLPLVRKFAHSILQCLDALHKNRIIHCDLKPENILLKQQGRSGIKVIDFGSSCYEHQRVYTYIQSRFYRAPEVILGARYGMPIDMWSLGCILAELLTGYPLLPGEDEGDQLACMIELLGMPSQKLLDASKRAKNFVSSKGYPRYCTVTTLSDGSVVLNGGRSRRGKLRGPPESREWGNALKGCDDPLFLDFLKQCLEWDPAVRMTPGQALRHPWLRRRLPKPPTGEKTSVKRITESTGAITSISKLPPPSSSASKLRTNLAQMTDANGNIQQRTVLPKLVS
Chain of Phosphorylase b kinase gamma catalytic chain, skeletal muscle/heart isoform (Homo sapiens) (Q16816 whole entry, looked up, the tested form may be a part, canonical isoform): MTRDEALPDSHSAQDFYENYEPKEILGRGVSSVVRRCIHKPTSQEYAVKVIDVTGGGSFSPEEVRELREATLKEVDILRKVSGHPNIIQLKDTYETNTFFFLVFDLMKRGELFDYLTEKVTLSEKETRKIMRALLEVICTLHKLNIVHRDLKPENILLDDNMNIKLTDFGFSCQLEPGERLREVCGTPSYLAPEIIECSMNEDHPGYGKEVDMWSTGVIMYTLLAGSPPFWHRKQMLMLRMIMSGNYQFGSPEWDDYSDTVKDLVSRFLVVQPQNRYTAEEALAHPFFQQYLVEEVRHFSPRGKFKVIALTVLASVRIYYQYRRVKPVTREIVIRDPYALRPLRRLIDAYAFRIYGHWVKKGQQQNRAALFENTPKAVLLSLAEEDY
Chain of Serine/threonine-protein kinase Nek2 (Homo sapiens) (P51955 whole entry, the tested form may be a part): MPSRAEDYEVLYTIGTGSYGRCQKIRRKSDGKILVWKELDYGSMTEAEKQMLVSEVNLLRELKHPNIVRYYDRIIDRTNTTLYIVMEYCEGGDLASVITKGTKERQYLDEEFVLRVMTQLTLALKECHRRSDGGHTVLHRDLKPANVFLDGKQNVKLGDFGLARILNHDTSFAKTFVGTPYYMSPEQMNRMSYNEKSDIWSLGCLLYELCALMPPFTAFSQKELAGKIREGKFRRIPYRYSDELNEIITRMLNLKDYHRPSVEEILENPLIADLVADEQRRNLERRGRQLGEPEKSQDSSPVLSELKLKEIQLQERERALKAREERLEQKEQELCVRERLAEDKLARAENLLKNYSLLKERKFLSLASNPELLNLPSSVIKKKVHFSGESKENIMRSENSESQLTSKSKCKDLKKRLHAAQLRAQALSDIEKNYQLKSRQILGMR
Chain of MAP kinase-interacting serine/threonine-protein kinase 1 (Homo sapiens) (Q9BUB5 whole entry, looked up, the tested form may be a part): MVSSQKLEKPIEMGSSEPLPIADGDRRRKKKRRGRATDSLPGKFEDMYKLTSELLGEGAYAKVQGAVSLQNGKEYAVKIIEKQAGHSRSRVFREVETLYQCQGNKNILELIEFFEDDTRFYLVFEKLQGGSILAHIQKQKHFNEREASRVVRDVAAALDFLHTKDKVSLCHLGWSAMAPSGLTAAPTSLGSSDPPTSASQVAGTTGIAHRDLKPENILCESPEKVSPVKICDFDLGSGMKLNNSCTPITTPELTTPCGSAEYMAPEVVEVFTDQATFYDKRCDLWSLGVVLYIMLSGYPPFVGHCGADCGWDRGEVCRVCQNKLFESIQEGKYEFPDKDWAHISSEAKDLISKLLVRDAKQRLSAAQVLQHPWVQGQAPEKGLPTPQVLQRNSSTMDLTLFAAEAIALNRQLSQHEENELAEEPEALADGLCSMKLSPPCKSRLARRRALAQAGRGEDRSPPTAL
Chain of Calcium/calmodulin-dependent protein kinase type 1 (Homo sapiens) (Q14012 whole entry, looked up, the tested form may be a part): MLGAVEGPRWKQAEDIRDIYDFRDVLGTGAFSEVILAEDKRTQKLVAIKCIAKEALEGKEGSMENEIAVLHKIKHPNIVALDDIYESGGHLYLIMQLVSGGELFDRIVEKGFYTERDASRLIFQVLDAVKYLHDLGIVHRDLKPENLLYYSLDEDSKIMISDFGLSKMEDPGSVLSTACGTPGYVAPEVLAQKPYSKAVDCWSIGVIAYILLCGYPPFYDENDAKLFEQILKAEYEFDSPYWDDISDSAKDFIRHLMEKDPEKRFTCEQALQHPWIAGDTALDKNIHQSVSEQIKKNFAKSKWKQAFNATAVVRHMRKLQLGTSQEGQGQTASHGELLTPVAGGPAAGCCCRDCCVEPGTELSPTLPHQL
Chain of Mitogen-activated protein kinase 11 (Homo sapiens) (Q15759 whole entry, the tested form may be a part): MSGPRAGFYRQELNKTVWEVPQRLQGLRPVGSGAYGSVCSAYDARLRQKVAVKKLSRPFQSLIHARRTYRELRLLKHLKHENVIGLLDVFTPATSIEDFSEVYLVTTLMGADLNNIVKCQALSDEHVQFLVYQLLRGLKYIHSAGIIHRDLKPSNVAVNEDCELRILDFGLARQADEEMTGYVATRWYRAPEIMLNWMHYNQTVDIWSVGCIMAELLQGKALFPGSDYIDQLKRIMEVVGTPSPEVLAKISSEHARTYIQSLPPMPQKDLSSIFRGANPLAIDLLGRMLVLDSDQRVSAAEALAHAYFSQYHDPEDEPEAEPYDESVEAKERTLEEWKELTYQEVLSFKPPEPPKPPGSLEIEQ
Chain of Serine/threonine-protein kinase PAK 5 (Homo sapiens) (Q9P286 whole entry, looked up, the tested form may be a part): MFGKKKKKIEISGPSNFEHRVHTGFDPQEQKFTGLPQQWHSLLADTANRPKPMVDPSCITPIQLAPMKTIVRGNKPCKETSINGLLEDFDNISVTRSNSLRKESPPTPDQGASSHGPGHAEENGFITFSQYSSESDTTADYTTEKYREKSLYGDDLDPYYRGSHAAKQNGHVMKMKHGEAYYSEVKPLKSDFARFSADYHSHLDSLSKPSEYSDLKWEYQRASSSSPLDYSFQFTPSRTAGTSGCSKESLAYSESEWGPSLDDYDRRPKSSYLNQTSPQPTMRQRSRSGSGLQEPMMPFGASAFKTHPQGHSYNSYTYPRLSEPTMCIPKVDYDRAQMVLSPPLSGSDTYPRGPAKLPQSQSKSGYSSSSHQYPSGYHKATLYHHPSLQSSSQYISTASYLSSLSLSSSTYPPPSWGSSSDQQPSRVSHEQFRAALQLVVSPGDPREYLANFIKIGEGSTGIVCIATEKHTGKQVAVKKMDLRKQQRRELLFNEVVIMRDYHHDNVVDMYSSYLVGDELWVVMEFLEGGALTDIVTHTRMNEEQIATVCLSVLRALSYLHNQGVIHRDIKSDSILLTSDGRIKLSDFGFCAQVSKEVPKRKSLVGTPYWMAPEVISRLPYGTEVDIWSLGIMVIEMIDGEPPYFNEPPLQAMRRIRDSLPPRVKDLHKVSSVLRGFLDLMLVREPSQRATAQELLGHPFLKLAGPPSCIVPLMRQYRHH
Chain of Protein kinase C zeta type (Homo sapiens) (Q05513 whole entry, the tested form may be a part): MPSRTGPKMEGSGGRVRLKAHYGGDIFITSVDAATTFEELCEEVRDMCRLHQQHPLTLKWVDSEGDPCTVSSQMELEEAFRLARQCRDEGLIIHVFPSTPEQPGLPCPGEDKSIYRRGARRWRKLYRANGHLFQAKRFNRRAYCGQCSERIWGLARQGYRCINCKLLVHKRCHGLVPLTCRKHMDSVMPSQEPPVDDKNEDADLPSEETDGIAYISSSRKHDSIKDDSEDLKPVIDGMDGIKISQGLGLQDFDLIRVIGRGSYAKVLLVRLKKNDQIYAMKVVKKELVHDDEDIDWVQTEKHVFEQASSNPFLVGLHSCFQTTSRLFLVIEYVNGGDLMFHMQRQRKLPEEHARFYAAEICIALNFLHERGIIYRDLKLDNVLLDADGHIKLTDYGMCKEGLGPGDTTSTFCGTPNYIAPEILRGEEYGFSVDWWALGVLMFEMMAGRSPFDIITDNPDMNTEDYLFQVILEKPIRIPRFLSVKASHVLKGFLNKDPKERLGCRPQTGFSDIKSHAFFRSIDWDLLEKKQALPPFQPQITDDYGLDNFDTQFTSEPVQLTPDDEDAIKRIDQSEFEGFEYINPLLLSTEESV
Chain of Ribosomal protein S6 kinase alpha-5 (Homo sapiens) (O75582 whole entry, looked up, the tested form may be a part): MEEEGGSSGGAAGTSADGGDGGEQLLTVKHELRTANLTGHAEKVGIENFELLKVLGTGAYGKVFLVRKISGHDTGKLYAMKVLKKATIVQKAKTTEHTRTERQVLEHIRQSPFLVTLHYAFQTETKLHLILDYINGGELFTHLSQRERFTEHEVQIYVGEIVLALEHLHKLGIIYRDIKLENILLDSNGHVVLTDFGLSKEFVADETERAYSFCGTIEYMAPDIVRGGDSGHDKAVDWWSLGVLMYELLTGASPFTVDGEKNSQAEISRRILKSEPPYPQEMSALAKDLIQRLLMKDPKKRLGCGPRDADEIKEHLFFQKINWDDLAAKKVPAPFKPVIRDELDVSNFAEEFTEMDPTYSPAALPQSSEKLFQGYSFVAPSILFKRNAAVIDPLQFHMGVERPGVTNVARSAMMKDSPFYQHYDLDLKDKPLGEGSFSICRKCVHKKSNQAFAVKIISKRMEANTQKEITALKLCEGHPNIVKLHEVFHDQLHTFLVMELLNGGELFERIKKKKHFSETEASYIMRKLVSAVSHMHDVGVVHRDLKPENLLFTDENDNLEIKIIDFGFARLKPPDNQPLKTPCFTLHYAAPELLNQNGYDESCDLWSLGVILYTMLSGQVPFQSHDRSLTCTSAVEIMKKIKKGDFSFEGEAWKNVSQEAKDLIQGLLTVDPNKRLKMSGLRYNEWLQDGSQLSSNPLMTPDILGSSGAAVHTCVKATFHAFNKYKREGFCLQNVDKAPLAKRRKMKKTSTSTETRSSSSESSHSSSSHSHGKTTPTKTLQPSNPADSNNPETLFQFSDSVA

Regarding `COc1ccc(-c2ccc3c(N4CCOCC4)nc(N4C[C@@H](C)O[C@@H](C)C4)nc3n2)cc1CO` [Ku-0063794], the Activity in assay [1] turned out to be 96%; in assay [2], 92%; in [3] it was 101%; in assay [4] it was 101%; in assay [5], 87%; in [6], 96%. Moreover, the Activity in [7] turned out to be 100%; in assay [8], 75%; in [9], 86%; in assay [10] it was 83%; in assay [11], 116%; in the assay listed under Homo sapiens, 102%. Moreover, the inhibition result (in assay [12]; at mTORC1 (Homo sapiens) [13]) was “Active” throughout. In addition, the inhibition entry at mTORC1 (Homo sapiens) [14], at mTORC1 (Homo sapiens) [15] and at mTORC2 (Homo sapiens) was “Dose-Dependent Effect” each time.
